Experimental data as given in ChEMBL document CHEMBL4177770, “Discovery of MK-6169, a Potent Pan-Genotype Hepatitis C Virus NS5A Inhibitor with Optimized Activity against Common Resistance-Associated Substitutions” (J Med Chem, 2018).
Positions count from the first letter of the chain named.

Key:
[1] = Oral bioavailability in Wistar Han rat at 10 mg/kg by LC/MS method; assay type: ADME, organism-based; conditions: in vivo
Outline: (§1)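 Male Wistar Han rats, two per dosing group, dosed orally at 10 mg/kg in 10% TWEEN. Plasma was separated from collected blood by centrifugation and analysed by LC/MS.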

[2] = AUC in Wistar Han rat at 10 mg/kg, po by LC/MS method; assay type: ADME, organism-based; conditions: in vivo; outline: as §1
[3] = tested on: T1, Nonstructural protein 5A (Hepatitis C virus), Q5L478 [Y93H]; experiment: Inhibition of NS5A Y93H mutant in HCV genotype 1a infected in HuH7 replicon cells assessed as decrease in viral replication after 3 days by RT-PCR method; assay type: cell-based; conditions: Hepatitis C virus subtype 1a
T1 sequence (whole entry): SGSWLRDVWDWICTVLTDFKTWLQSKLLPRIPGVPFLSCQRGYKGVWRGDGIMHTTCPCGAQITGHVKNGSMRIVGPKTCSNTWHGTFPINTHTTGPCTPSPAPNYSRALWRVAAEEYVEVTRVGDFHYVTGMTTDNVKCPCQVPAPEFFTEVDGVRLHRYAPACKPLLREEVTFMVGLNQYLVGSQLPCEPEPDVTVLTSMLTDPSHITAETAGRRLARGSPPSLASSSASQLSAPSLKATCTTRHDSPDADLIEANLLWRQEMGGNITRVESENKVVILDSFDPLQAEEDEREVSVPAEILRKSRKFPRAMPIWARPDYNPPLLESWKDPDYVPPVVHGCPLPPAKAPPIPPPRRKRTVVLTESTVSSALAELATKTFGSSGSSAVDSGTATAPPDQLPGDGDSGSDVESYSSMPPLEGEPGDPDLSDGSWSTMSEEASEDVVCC

[4] = Half life in Wistar Han rat at 2 mg/kg, iv by LC/MS method; assay type: ADME, organism-based; conditions: in vivo
Outline: (§2)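 Male Wistar Han rats, two per group, dosed IV at 2 mg/kg in 60% PEG200. Plasma was obtained by centrifuging the blood, and compound concentrations were measured by LC/MS.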

[5] = tested on: Hepatitis C virus subtype 1a; experiment: Resistance ratio of EC90 for NS5A Y93H mutant in HCV genotype 1a infected in HuH7 replicon cells to EC90 for NS5A in HCV genotype 1a infected in HuH7 replicon cells; assay type: cell-based
[6] = Resistance ratio of EC90 for NS5A in HCV genotype 4a infected in HuH7 replicon cells to EC90 for NS5A in HCV genotype 1a infected in HuH7 replicon cells; assay type: cell-based
[7] = target: T2, Nonstructural protein 5A (Hepatitis C virus) (UniProt Q5L478); experiment: Inhibition of NS5A L31V mutant in HCV genotype 1a infected in HuH7 replicon cells assessed as decrease in viral replication after 3 days by RT-PCR method; assay type: cell-based; conditions: Hepatitis C virus subtype 1a
T2 sequence (whole entry): T1 sequence (whole entry) with H93Y

[8] = target: T2, Nonstructural protein 5A (Hepatitis C virus); experiment: Inhibition of NS5A in HCV genotype 3a infected in HuH7 replicon cells assessed as decrease in viral replication after 3 days by RT-PCR method; assay type: cell-based; conditions: Hepatitis C virus subtype 3a
[9] = target: T2, Nonstructural protein 5A (Hepatitis C virus); experiment: Inhibition of NS5A L31M mutant in HCV genotype 2b infected in HuH7 replicon cells assessed as decrease in viral replication after 3 days by RT-PCR method; assay type: cell-based; conditions: Hepatitis C virus subtype 2b
[10] = Resistance ratio of EC90 for NS5A L31M mutant in HCV genotype 2b infected in HuH7 replicon cells to EC90 for NS5A in HCV genotype 1a infected in HuH7 replicon cells; assay type: cell-based
[11] = target: T2, Nonstructural protein 5A (Hepatitis C virus); experiment: Inhibition of NS5A in HCV genotype 1a infected in HuH7 replicon cells assessed as decrease in viral replication after 3 days by RT-PCR method; assay type: cell-based; conditions: Hepatitis C virus subtype 1a
[12] = Resistance ratio of EC90 for NS5A in HCV genotype 1b infected in HuH7 replicon cells to EC90 for NS5A in HCV genotype 1a infected in HuH7 replicon cells; assay type: cell-based
[13] = tested on: Hepatitis C virus subtype 1a; experiment: Resistance ratio of EC90 for NS5A L31V mutant in HCV genotype 1a infected in HuH7 replicon cells to EC90 for NS5A in HCV genotype 1a infected in HuH7 replicon cells; assay type: cell-based
[14] = Clearance in Wistar Han rat at 2 mg/kg, iv by LC/MS method; assay type: ADME, organism-based; conditions: in vivo; outline: as §2
[15] = Resistance ratio of EC90 for NS5A in HCV genotype 3a infected in HuH7 replicon cells to EC90 for NS5A in HCV genotype 1a infected in HuH7 replicon cells; assay type: cell-based
[16] = target: T2, Nonstructural protein 5A (Hepatitis C virus); experiment: Inhibition of NS5A in HCV genotype 4a infected in HuH7 replicon cells assessed as decrease in viral replication after 3 days by RT-PCR method; assay type: cell-based; conditions: Hepatitis C virus subtype 4a
[17] = target: T2, Nonstructural protein 5A (Hepatitis C virus); experiment: Inhibition of NS5A in HCV genotype 1b infected in HuH7 replicon cells assessed as decrease in viral replication after 3 days by RT-PCR method; assay type: cell-based; conditions: Hepatitis C virus subtype 1b
[18] = Cmax in Wistar Han rat at 10 mg/kg, po by LC/MS method; assay type: ADME, organism-based; design: dose 10 mg/kg, route oral; conditions: in vivo; outline: as §1
[19] = MRT in Wistar Han rat at 100 mg/kg, po by LC/MS method; assay type: ADME, organism-based; conditions: in vivo
Outline: (§3)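 Single rising oral dose study in fed male Wistar Han rats, dosed PO in 10% TWEEN at the indicated doses. Plasma was obtained by centrifuging the blood, and compound levels were determined by LC/MS.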

[20] = Oral bioavailability in Beagle dog at 5 mg/kg by LC/MS method; assay type: ADME, organism-based, Canis lupus familiaris; conditions: in vivo
Outline: (§4)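 Beagle dogs, two animals per dosing group. Oral dose was given in 10% TWEEN. Blood was collected and spun to plasma, and plasma compound levels were measured by LC/MS.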

[21] = Drug level in Wistar Han rat at 100 mg/kg, po measured at 24 hrs by LC/MS method; assay type: ADME, organism-based; conditions: in vivo, read-out: Drug uptake; outline: as §3
[22] = Tmax in Wistar Han rat at 100 mg/kg, po by LC/MS method; assay type: ADME, organism-based; conditions: in vivo; outline: as §3
[23] = MRT in Wistar Han rat at 10 mg/kg, po by LC/MS method; assay type: ADME, organism-based; conditions: in vivo; outline: as §1
[24] = Clearance in Beagle dog at 1 mg/kg, iv by LC/MS method; assay type: ADME, organism-based, Canis lupus familiaris; conditions: in vivo
Outline: (§5)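 Beagle dogs, two animals per group, dosed IV at 1 mg/kg in 60% PEG200. Plasma was prepared from collected blood by centrifugation, and compound was quantified by LC/MS.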

[25] = Drug level in Wistar Han rat at 10 mg/kg, po measured at 24 hrs by LC/MS method; assay type: ADME, organism-based; conditions: in vivo, read-out: Drug uptake; outline: as §1
[26] = Cmax in Wistar Han rat at 100 mg/kg, po by LC/MS method; assay type: ADME, organism-based; design: dose 100 mg/kg, route oral; conditions: in vivo; outline: as §3
[27] = Cmax in Beagle dog at 5 mg/kg, po by LC/MS method; assay type: ADME, organism-based, Canis lupus familiaris; design: dose 5 mg/kg, route oral; conditions: in vivo; outline: as §4
[28] = Cmax in Wistar Han rat at 300 mg/kg, po by LC/MS method; assay type: ADME, organism-based; design: dose 300 mg/kg, route oral; conditions: in vivo; outline: as §3
[29] = Tmax in Wistar Han rat at 300 mg/kg, po by LC/MS method; assay type: ADME, organism-based; conditions: in vivo; outline: as §3
[30] = Tmax in Wistar Han rat at 10 mg/kg, po by LC/MS method; assay type: ADME, organism-based; conditions: in vivo; outline: as §1
[31] = AUC in Wistar Han rat at 100 mg/kg, po by LC/MS method; assay type: ADME, organism-based; conditions: in vivo; outline: as §3
[32] = Drug level in Beagle dog at 5 mg/kg, po measured at 24 hrs by LC/MS method; assay type: ADME, organism-based, Canis lupus familiaris; conditions: in vivo, read-out: Drug uptake; outline: as §4
[33] = AUC in Wistar Han rat at 300 mg/kg, po by LC/MS method; assay type: ADME, organism-based; conditions: in vivo; outline: as §3
[34] = AUC in Beagle dog at 5 mg/kg, po by LC/MS method; assay type: ADME, organism-based, Canis lupus familiaris; conditions: in vivo; outline: as §4
[35] = Half life in Beagle dog at 1 mg/kg, iv by LC/MS method; assay type: ADME, organism-based, Canis lupus familiaris; conditions: in vivo; outline: as §5
[36] = Drug level in Wistar Han rat at 300 mg/kg, po measured at 24 hrs by LC/MS method; assay type: ADME, organism-based; conditions: in vivo, read-out: Drug uptake; outline: as §3
[37] = MRT in Wistar Han rat at 300 mg/kg, po by LC/MS method; assay type: ADME, organism-based; conditions: in vivo; outline: as §3

Structure (SMILES) | bioavailability [1] [%] | AUC [2] [µM·h] | EC90 [3] [pM] | half-life [4] [h] | EC90 [7] [pM] | EC90 [8] [pM] | EC90 [9] [pM] | EC90 [11] [pM] | clearance [14] [mL/min/kg] | EC90 [16] [pM] | EC90 [17] [pM] | Cmax [18] [nM] | MRT [19] [h] | bioavailability [20] [%] | concentration at 24 h [21] [nM] | Tmax [22] [h] | MRT [23] [h] | clearance [24] [mL/min/kg] | concentration at 24 h [25] [nM] | Cmax [26] [nM] | further results
COC(=O)N[C@H](C(=O)N1CCC[C@H]1c1ncc(-c2cc(F)c3c(c2)O[C@@H](c2ccc4c(c2)OCCC4)n2c-3cc3cc(-c4cnc([C@@H]5CCCN5C(=O)[C@@H](NC(=O)OC)C5CCOCC5)[nH]4)ccc32)[nH]1)C(C)C | 0.8 | 0.13 | 35 | 3.2 | 5 | 8 | 19 | 4 | 11 | 7 | 6 | 32 | – | – | – | – | – | – | – | – | Ratio [5]: < 10; Ratio [6]: < 10; Ratio [10]: < 10; Ratio [12]: < 10; Ratio [13]: < 10; Ratio [15]: < 10
COC(=O)N[C@H](C(=O)N1CCC[C@H]1c1ncc(-c2cc(F)c3c(c2)O[C@@H](c2ccc(C4CC4)s2)n2c-3cc3cc(-c4cnc([C@@H]5CCCN5C(=O)[C@@H](NC(=O)OC)C5C[C@@H](C)O[C@@H](C)C5)[nH]4)ccc32)[nH]1)C(C)C (stereo not given in full) | 5.9 | 0.33 to 0.92 | 27 | 5.1 | 5 | 8 | 25 | 4 | 11 | 7 | 4 | 67 to 80 | 17 | 8.5 | 27 | 2 | 9 | 3 | 3 to 5 | 220 | Cmax [27]: 330 nM; Cmax [28]: 390 nM; Tmax [29]: 6 h; Tmax [30]: 4 h; AUC [31]: 1.95 µM·h; concentration at 24 h [32]: 11 nM; AUC [33]: 4.08 µM·h; AUC [34]: 2.42 µM·h; half-life [35]: 7.2 h; concentration at 24 h [36]: 40 nM; MRT [37]: 11 h
COC(=O)N[C@H](C(=O)N1CCC[C@H]1c1ncc(-c2cc(F)c3c(c2)O[C@@H](c2ccc(C4CC4)s2)n2c-3cc3cc(-c4cnc([C@@H]5CCCN5C(=O)[C@@H](NC(=O)OC)C5C[C@@H](C)O[C@H](C)C5)[nH]4)ccc32)[nH]1)C(C)C (stereo not given in full) | 6.3 | 0.31 to 0.93 | 15 | 3.6 | 4 | 7 | 12 | 4 | 11 | 7 | 4 | 50 to 119 | 7.6 | 18.7 | 9 | 3 | 6 | 2.6 | 1 to 4 | 240 | Cmax [27]: 640 nM; Cmax [28]: 510 nM; Tmax [29]: 7 h; Tmax [30]: 3 h; AUC [31]: 2.07 µM·h; concentration at 24 h [32]: 87 nM; AUC [33]: 5.58 µM·h; AUC [34]: 5.05 µM·h; half-life [35]: 11.3 h; concentration at 24 h [36]: 29 nM; MRT [37]: 9.3 h
